Measurements published in ChEMBL document CHEMBL4190362, “Synthesis, biological evaluation and quantitative structure-active relationships of 1,3-thiazolidin-4-one derivatives. A promising chemical scaffold endowed with high antifungal potency and low cytotoxicity” (Eur J Med Chem, 2017).

Columns and labels:
Klebsiella oxytoca = assay: Antibacterial activity against Klebsiella oxytoca assessed as inhibition of microbial growth incubated for 18 to 22 hrs by broth microdilution method; assay type: functional
How it was run: (§1)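 Broth microdilution in Mueller-Hinton II broth following NCCLS recommendations; compounds dissolved in DMSO.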

Enterococcus faecalis = assay: Antibacterial activity against Streptococcus faecalis assessed as inhibition of microbial growth incubated for 18 to 22 hrs by broth microdilution method; assay type: functional; how it was run: as §1
[1] = system: Streptococcus alpha-hemolyticus (Streptococcus sp.); assay: Antibacterial activity against Streptococcus Streptococcus alpha hemolyticus assessed as inhibition of microbial growth incubated for 18 to 22 hrs by broth microdilution method
Nakaseomyces glabratus = assay: Antifungal activity against Candida glabrata clinical isolates assessed as inhibition of microbial growth incubated for 24 hrs by broth microdilution method; assay type: functional
How it was run: (§2)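 Twenty-two clinical Candida isolates (8 C. albicans, 4 C. glabrata, 3 C. tropicalis, 3 C. krusei, 2 C. parapsilosis, 2 C. sake) were identified by colony morphology and biochemistry and subcultured at 35 °C for purity. Compounds were dissolved in DMSO and tested by broth microdilution in Sabouraud dextrose broth per NCCLS/CLSI/EUCAST guidance. Values are geometric mean MIC per species (µg/mL).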

Candida parapsilosis = assay: Antifungal activity against Candida parapsilosis clinical isolates assessed as inhibition of microbial growth incubated for 24 hrs by broth microdilution method; assay type: functional; settings: Lodderomyces parapsilosis; how it was run: as §2
Staphylococcus aureus = assay: Antibacterial activity against Staphylococcus aureus assessed as inhibition of microbial growth incubated for 18 to 22 hrs by broth microdilution method; assay type: functional; how it was run: as §1
Escherichia coli = assay: Antibacterial activity against Escherichia coli assessed as inhibition of microbial growth incubated for 18 to 22 hrs by broth microdilution method; assay type: functional; how it was run: as §1
Enterobacter = assay: Antibacterial activity against Enterobacter spp. assessed as inhibition of microbial growth incubated for 18 to 22 hrs by broth microdilution method; assay type: functional; how it was run: as §1
Candida albicans = assay: Antifungal activity against Candida albicans clinical isolates assessed as inhibition of microbial growth incubated for 24 hrs by broth microdilution method; assay type: functional; how it was run: as §2
Staphylococcus warneri = assay: Antibacterial activity against Staphylococcus warneri assessed as inhibition of microbial growth incubated for 18 to 22 hrs by broth microdilution method; assay type: functional; how it was run: as §1
Proteus mirabilis = assay: Antibacterial activity against Proteus mirabilis assessed as inhibition of microbial growth incubated for 18 to 22 hrs by broth microdilution method; assay type: functional; how it was run: as §1
[Candida] sake = Antifungal activity against Candida sake clinical isolates assessed as inhibition of microbial growth incubated for 24 hrs by broth microdilution method; assay type: functional; settings: Fermentozyma sake; how it was run: as §2
Pichia kudriavzevii = assay: Antifungal activity against Candida krusei clinical isolates assessed as inhibition of microbial growth incubated for 24 hrs by broth microdilution method; assay type: functional; how it was run: as §2
Candida tropicalis = assay: Antifungal activity against Candida tropicalis clinical isolates assessed as inhibition of microbial growth incubated for 24 hrs by broth microdilution method; assay type: functional; how it was run: as §2

Structure (SMILES) | MIC (Klebsiella oxytoca) [µg/mL] | MIC (Enterococcus faecalis) [µg/mL] | MIC [1] [µg/mL] | MIC (Nakaseomyces glabratus) [µg/mL] | MIC (Candida parapsilosis) [µg/mL] | MIC (Staphylococcus aureus) [µg/mL] | MIC (Escherichia coli) [µg/mL] | MIC (Enterobacter) [µg/mL] | MIC (Candida albicans) [µg/mL] | MIC (Staphylococcus warneri) [µg/mL] | MIC (Proteus mirabilis) [µg/mL] | MIC ([Candida] sake) [µg/mL] | MIC (Pichia kudriavzevii) [µg/mL] | MIC (Candida tropicalis) [µg/mL]
O=C1CS/C(=N/N=C\c2ccc([N+](=O)[O-])cc2)N1 | ≥ 256 | ≥ 256 | ≥ 256 | 8 | 4 | ≥ 256 | ≥ 256 | ≥ 256 | 16 | ≥ 256 | ≥ 256 | 8 | 8 | 4
C/C(=N/N=C1\NC(=O)CS1)c1ccc(Cl)s1 | ≥ 256 | ≥ 256 | ≥ 256 | 8 | 8 | ≥ 256 | ≥ 256 | ≥ 256 | 8 | ≥ 256 | ≥ 256 | 16 | 16 | 8
CC1=C(/C=N\N=C2/NC(=O)CS2)C(C)(C)CC=C1 | ≥ 256 | ≥ 256 | ≥ 256 | 2 | 16 | ≥ 256 | ≥ 256 | ≥ 256 | 2 | ≥ 256 | ≥ 256 | 2 | 2 | 16
CC1(C)CCC/C(=N/N=C2\NC(=O)CS2)C1 | ≥ 256 | ≥ 256 | ≥ 256 | 2 | 128 | ≥ 256 | ≥ 256 | ≥ 256 | 2 | ≥ 256 | ≥ 256 | 2 | 2 | 32
C/C(=N/N=C1\NC(=O)CS1)C1CC1 | ≥ 256 | ≥ 256 | ≥ 256 | 2 | 4 | ≥ 256 | ≥ 256 | ≥ 256 | 2 | ≥ 256 | ≥ 256 | 2 | 2 | 32
C/C(=N/N=C1\NC(=O)CS1)c1ccsc1 | ≥ 256 | ≥ 256 | ≥ 256 | 8 | 8 | ≥ 256 | ≥ 256 | ≥ 256 | 8 | ≥ 256 | ≥ 256 | 16 | 16 | 8
O=C1CS/C(=N/N=C\c2ccccc2)N1 | ≥ 256 | ≥ 256 | ≥ 256 | 8 | 128 | ≥ 256 | ≥ 256 | ≥ 256 | 4 | ≥ 256 | ≥ 256 | 2 | 16 | 4
C/C(=N/N=C1\NC(=O)CS1)c1ccccc1[N+](=O)[O-] | ≥ 256 | ≥ 256 | ≥ 256 | 2 | 2 | ≥ 256 | ≥ 256 | ≥ 256 | 2 | ≥ 256 | ≥ 256 | 2 | 8 | 2
O=C1CSC(NN=C2CCCCCC2)=N1 | ≥ 256 | ≥ 256 | ≥ 256 | 8 | 8 | ≥ 256 | ≥ 256 | ≥ 256 | 8 | ≥ 256 | ≥ 256 | 8 | 8 | 8
O=C1CSC(NN=C2CCCCC2)=N1 | ≥ 256 | ≥ 256 | ≥ 256 | 64 | 256 | ≥ 256 | ≥ 256 | ≥ 256 | 64 | ≥ 256 | ≥ 256 | 256 | 256 | 64
O=C1CSC(NN=C2CCCCCCC2)=N1 | ≥ 256 | ≥ 256 | ≥ 256 | 8 | 32 | ≥ 256 | ≥ 256 | ≥ 256 | 8 | ≥ 256 | ≥ 256 | 32 | 32 | 8
